What was measured:
[1] = approximate, from the literature; ref not given; cited from earlier work
Saturation = type: physicochemical; conditions: 24 h, 37 °C, in words; for saturation solubility in gastric media, rank among the media: FaSSGF and blank FaSSGF, pH 1.6
[2] = pH of saturated solutions in biorelevant media; type: physicochemical; conditions: 24 h, 37 °C, pH probe; for pH of saturated solution in FaSSGF: excess solid in FaSSGF, initial pH 1.6; for pH of saturated solution in FaSSGF / pH of saturated solution in FaSSIF / pH of saturated solution in FeSSIF: 350 rpm, n = 3; for pH of saturated solution in FaSSIF: excess solid in FaSSIF, initial pH 6.5; for pH of saturated solution in FeSSIF: excess solid in FeSSIF, initial pH 5.0
In short: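 Excess solid was added separately to 1 mL of each medium: FaSSIF (pH 6.5; NaTC 3 mM, lecithin 0.75 mM), FeSSIF (pH 5.0; 15 mM, 3.75 mM), FaSSGF (pH 1.6; 0.08 mM, 0.02 mM), or blank versions without NaTC and lecithin. Samples were shaken at 350 rpm for 24 h at 37 °C, then read with a pH probe. Triplicate; mean ± standard deviation, n = 3.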

Row | saturation solubility in FaSSIF, rank among the media (Saturation; FaSSIF, pH 6.5) | pH of saturated solution in FaSSGF [2] | pH of saturated solution in FaSSIF [2] | pH of saturated solution in FeSSIF [2] | Molecule | pKa [1] | saturation solubility in gastric media, rank among the media (Saturation) | pH of media in the presence of excess material, all media investigated ([2]; FaSSIF, FeSSIF, FaSSGF and blank equivalents)
1 | highest | 7.6 | 7.9 | 7.7 | O=C([O-])CCCCCCCNC(=O)c1ccccc1O.[Na+] [SNAC, salcaprozate sodium] | approximately 5 | lowest | –
2 | – | 9.2 | 9.0 | 8.8 | CCCCCCCCCC(=O)[O-].[Na+] [C10, sodium caprate] | approximately 5 | – | –
3 | – | – | – | – | insulin: recombinant human insulin procured from Merck KGaA, used as model peptide | – | highest solubility | did not appear to impact media pH
